ChEMBL document CHEMBL4765491, “Discovery of Potent and Selective Methylenephosphonic Acid CD73 Inhibitors” (J Med Chem, 2021)

Legend:
[1] = molecular target: T1, Ectonucleoside triphosphate diphosphohydrolase 8 (Homo sapiens, UniProt Q5MY95); assay: Inhibition of human NTPDase-8 expressed in CHO-K1 cells in presence of DNA/LTX mixture; assay type: cell-based
T1 sequence (Q5MY95 whole entry): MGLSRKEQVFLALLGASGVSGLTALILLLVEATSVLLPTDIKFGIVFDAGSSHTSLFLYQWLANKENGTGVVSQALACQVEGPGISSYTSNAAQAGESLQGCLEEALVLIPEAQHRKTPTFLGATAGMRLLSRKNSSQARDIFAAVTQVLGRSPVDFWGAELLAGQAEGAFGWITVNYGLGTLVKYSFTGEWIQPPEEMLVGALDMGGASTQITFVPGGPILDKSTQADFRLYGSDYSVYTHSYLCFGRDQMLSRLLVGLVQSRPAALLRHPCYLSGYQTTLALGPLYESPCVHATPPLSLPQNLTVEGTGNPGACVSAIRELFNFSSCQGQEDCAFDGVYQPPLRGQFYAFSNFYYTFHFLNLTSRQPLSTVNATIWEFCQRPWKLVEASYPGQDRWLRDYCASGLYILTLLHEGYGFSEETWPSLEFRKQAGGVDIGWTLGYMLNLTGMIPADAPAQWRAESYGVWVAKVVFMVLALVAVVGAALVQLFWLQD
Outline: (§1)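 CHO-K1 cells transfected overnight (Lipofectamine LTX) with NTPDase2, 3 or 8 plasmid, then harvested into HEPES pH 7.4 buffer. 10,000 cells/well, 2% DMSO, 16-point 1:3 compound dilutions (final 10–0 μM), 1 h preincubation at 37 °C. ATP added at 25 (NTPDase2), 15 (NTPDase3) or 30 μM (NTPDase8), 50 min at 37 °C. Phosphate read with PiColorLock Gold at 620 nm.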

Adenosine receptor A2a = Adenosine receptor A2a (Homo sapiens, UniProt P29274); assay: Inhibition of A2AR (unknown origin) expressed in CHO cells assessed as reduction in NECA-stimulated cellular cAMP levels incubated for 90 mins by FRET assay; assay type: functional, cell-based
Outline: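 Tetracycline-induced CHO cells stably expressing ADORA2A, 2000 cells/well, preincubated with 20-point 1:2 compound dilutions (final 10–0 μM). Stimulated with 30 nM NECA, 30 min at 37 °C. Quenched with ULight-anti-cAMP in lysis buffer, then Eu-cAMP tracer added, 60 min at 37 °C. Inhibition read as change in cellular cAMP.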

[2] = molecular target: T2, Ectonucleoside triphosphate diphosphohydrolase 2 (Homo sapiens, UniProt Q9Y5L3); assay: Inhibition of human NTPDase-2 expressed in CHO-K1 cells in presence of DNA/LTX mixture; assay type: cell-based; outline: as §1
T2 sequence (Q9Y5L3 whole entry): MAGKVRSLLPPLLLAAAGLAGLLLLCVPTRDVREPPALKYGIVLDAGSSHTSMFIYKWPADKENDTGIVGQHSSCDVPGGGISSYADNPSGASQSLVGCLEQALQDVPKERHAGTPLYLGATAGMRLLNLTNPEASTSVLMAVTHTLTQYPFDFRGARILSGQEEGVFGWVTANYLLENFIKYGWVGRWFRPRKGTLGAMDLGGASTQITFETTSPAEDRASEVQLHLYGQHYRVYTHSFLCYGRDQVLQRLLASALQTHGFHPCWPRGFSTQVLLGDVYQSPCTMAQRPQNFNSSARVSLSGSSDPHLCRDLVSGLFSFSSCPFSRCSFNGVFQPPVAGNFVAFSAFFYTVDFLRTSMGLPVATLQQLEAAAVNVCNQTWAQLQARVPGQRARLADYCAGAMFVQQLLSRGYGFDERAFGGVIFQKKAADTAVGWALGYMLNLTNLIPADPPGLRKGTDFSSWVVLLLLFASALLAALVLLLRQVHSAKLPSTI

[3] = molecular target: T3, Ectonucleoside triphosphate diphosphohydrolase 3 (Homo sapiens, UniProt O75355); assay: Inhibition of human NTPDase-3 expressed in CHO-K1 cells in presence of DNA/LTX mixture; assay type: cell-based; outline: as §1
T3 sequence (O75355 whole entry): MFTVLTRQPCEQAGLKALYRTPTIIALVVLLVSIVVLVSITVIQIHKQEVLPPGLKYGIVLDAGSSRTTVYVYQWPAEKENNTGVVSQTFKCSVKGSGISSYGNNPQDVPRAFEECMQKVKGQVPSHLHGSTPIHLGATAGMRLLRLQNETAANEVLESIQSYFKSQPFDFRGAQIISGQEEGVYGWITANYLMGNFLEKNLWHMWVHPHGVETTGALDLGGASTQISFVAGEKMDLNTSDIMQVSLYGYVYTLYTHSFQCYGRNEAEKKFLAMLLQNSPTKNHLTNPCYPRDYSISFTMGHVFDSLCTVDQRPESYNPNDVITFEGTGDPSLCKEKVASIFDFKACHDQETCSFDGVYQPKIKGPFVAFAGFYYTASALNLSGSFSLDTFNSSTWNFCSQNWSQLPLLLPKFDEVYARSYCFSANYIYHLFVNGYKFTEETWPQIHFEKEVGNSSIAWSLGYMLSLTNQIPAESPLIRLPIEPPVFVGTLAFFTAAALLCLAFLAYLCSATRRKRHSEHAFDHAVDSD

5'-nucleotidase [4] = molecular target: T4, 5'-nucleotidase (Homo sapiens, UniProt P21589); assay: Inhibition of soluble human CD73 incubated for 60 mins before addition of AMP and further incubated for 60 mins by colorimetric assay
5'-nucleotidase [5] = molecular target: T4, 5'-nucleotidase; assay: Inhibition of CD73 in human SK-OV-3 cells incubated for 60 mins before addition of AMP and further incubated for 60 mins by colorimetric assay; assay type: cell-based
[6] = Half life in Sprague-Dawley rat at 0.25 to 0.5 mg/kg, iv measured up to 24 hrs by LC-MS/MS analysis; assay type: ADME, organism-based; conditions: in vivo, dose 0.25-0.5 mg/kg
Outline: (§2)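 Male SD rats (0.27–0.30 kg), acclimated. Single IV bolus via femoral vein at 0.25 or 0.5 mg/kg in 31.6% DMA/36.8% ethanol/31.6% PEG. Jugular blood at predose, 5, 15, 30 min, 1, 2, 4, 6, 8, 24 h, collected into K2-EDTA; plasma spun at 4 °C, stored −80 °C until analysis.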

[7] = Stability in mouse hepatocytes; assay type: ADME, cell-based, Hepatocyte
5'-nucleotidase [8] = molecular target: T4, 5'-nucleotidase; assay: Inhibition of human CD73 expressed in CHO cells incubated for 60 mins before addition of AMP and further incubated for 60 mins by colorimetric assay; assay type: cell-based
Outline: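 Thawed stable CD73-CHO cells in HEPES pH 7.4 saline buffer with 0.1% glucose, 1500 cells/well. Preincubated 60 min at 37 °C with 16-point 1:3 compound dilutions (final 100–0 or 0.1–0 μM; 10 or 2% DMSO). 25 μM AMP then added, 60 min at 37 °C/5% CO2. Supernatant phosphate measured with PiColorLock Gold. Activity normalized to DMSO and no-cell wells. IC50 from a four-parameter fit.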

[9] = Stability in rat hepatocytes; assay type: ADME, cell-based, Hepatocyte
[10] = Clearance in Sprague-Dawley rat at 0.25 to 0.5 mg/kg, iv measured up to 24 hrs by LC-MS/MS analysis; assay type: ADME, organism-based; conditions: in vivo, dose 0.25-0.5 mg/kg; outline: as §2
[11] = Stability in dog hepatocytes; assay type: ADME, cell-based, Canis lupus familiaris, Hepatocyte
[12] = Stability in human hepatocytes; assay type: ADME, cell-based, Hepatocyte

T4 sequence (P21589 whole entry): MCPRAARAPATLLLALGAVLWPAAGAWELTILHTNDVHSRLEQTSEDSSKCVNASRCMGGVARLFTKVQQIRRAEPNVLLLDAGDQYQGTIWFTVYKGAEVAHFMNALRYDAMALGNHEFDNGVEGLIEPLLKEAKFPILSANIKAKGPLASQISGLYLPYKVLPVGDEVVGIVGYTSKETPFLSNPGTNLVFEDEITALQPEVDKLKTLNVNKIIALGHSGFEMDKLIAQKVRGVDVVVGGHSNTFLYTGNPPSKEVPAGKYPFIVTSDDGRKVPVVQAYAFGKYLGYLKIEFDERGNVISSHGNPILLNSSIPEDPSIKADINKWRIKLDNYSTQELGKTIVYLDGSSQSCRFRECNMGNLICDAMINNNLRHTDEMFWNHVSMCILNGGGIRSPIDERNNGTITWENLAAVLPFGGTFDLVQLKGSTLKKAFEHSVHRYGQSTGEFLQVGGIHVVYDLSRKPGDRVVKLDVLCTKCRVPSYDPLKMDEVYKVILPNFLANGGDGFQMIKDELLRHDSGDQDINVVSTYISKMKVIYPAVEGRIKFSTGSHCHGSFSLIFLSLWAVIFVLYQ
Sequence of Adenosine receptor A2a (P29274 whole entry): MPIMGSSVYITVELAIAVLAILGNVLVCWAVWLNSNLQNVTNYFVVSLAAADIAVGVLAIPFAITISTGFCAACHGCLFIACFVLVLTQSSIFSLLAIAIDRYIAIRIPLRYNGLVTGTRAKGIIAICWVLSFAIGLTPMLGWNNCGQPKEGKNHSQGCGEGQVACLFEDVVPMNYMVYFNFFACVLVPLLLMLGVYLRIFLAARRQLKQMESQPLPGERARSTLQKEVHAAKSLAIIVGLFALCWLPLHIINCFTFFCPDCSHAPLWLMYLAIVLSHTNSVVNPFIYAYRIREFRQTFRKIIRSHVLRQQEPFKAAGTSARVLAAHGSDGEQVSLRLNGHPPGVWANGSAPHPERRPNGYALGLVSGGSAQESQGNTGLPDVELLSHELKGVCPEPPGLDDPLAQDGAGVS

**Q.** Which results are given for `O=P(O)(O)COC[C@H]1O[C@@H](n2ncc3c(NC4CCCC4)nc(Cl)nc32)[C@H](O)[C@@H]1O`?
**A.** IC50 [1]: > 10 µM; IC50 (Adenosine receptor A2a): > 10 µM; IC50 [2]: > 10 µM; IC50 [3]: > 10 µM; IC50 (5'-nucleotidase [4]): 0.86 nM; IC50 (5'-nucleotidase [5]): 0.55 nM; half-life [6]: 72 min; Stabilty [7]: Stable; IC50 (5'-nucleotidase [8]): 2.6 nM; Stabilty [9]: Stable; clearance [10]: 2.17 mL/min/kg; Stabilty [11]: Stable; Stabilty [12]: Stable
